Screens: PubChem, Broad Institute
HIV Env fusion = inhibitors of HIV Env-mediated cell fusion. HeLa-JRFL Env/CEM21 cell fusion, luciferase. inhibition, % at 12.3 µM. hit rate 1.1% among 360,000. AID 651610;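 active = mean replicate inhibition score of at least 50 and every replicate individually at or above 50; inconclusive = only one of the two criteria met; inactive = mean below 50 and not all replicates reaching 50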;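 also: 0% = plate neutral controls and 100% = maraviroc near 300 nM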
Cneo AK release = Cryptococcus neoformans lysis via adenylate kinase release; C. neoformans lysis, adenylate kinase release luminescence, 4 h; normalised: neutral wells 0, clomiphene wells 100; lysis activity, % at 15 µM; hit rate 0.2% among 360,000; AID 651654;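 active = mean lysis activity across replicates of at least 80%, whatever share of replicates individually reach that level; inactive = mean lysis activity below 80%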
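Assay system: Cryptococcus neoformans yeast cells / Dosing: single-point compound dose / Timing: 4 h at 37 °C static, read 1 h later / Measured by: luminescence of released adenylate kinase using an AK detection reagent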
MITF TRPM1 HTS = increases MITF-driven TRPM1 promoter luciferase signal | SK-MEL-5 TRPM1-promoter luciferase, 24 h; % of positive control, neutral wells = 0 | activation, % at 12.5 µM | hit rate 0.75% among 300,000;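 active = mean activation of at least 80% with every replicate also reaching 80%; inconclusive = mean reaches 80% but some replicate falls short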;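 also: 0% = neutral control wells and 100% = parthenolide positive control wells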
Wnt bcat act = activators of Wnt/beta-catenin signaling. Wnt/beta-catenin reporter cell assay, activator, plate reader. activation, % at 9.35 µM. hit rate 1.2% among 300,000; in the data active = activation above about 30%, passing the limit was not always enough; inconclusive = no clear call, values can overlap the other calls;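 also: 0% = neutral control wells and 100% = positive control wells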
esBAF inh = SWI/SNF esBAF complex inhibition; mouse ES cells, Bmi1-luciferase knock-in reporter, 24 h; 100% = twice the neutral-well signal; AID 602393; reporter increase, % at 12.5 µM; hit rate 2% among 350,000; in the data active = activation above about 40%; inconclusive = no clear call, values can overlap the other calls;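 also: 0% = median of the plate's neutral control wells and 100% = double that signal; a rise in the Bmi1 reporter signal indicates esBAF inhibition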
ERAP1 HTS inh = inhibitors of human ERAP1 aminopeptidase | recombinant ERAP1, Leu-AMC fluorescence, 60 min | inhibition, % at 10.7 µM | hit rate 0.15% among 340,000 | AID 652197;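 active = mean replicate inhibition of at least 30%, or all replicates individually reaching that 30% level; inactive = mean below 30% and not every replicate reaching it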;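 also: 0% = neutral control wells and 100% = L-leucinethiol positive control wells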
Target sequence (Q9NZ08 whole entry, looked up): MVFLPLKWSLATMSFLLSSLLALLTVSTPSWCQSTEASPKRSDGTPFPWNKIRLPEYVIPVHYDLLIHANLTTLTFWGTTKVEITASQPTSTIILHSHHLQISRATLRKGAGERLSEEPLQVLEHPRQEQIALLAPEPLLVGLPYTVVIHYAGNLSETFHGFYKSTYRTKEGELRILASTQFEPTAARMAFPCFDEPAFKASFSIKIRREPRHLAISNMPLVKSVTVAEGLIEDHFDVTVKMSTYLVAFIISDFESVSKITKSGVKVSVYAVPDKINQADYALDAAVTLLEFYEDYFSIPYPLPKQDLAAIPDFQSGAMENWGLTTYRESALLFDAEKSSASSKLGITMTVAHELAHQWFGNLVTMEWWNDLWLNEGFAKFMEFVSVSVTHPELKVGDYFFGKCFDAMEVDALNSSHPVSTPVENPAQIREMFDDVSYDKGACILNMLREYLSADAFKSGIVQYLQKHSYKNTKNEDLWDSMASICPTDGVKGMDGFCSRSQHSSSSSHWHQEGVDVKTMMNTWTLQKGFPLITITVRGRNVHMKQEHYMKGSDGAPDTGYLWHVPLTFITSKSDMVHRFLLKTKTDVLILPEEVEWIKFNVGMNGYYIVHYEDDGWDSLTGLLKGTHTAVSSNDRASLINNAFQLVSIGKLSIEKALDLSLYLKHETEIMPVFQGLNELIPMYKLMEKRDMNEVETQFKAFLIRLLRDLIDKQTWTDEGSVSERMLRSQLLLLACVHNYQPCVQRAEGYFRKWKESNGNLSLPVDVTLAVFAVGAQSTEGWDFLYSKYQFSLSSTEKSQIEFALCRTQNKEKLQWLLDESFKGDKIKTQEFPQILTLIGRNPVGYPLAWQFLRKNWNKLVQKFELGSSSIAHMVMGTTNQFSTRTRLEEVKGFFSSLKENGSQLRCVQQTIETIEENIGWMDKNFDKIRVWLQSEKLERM
* hit, by the source's call; ? = inconclusive; . = not tested or not shown; [ ] = remark or other dose. Only some compounds are listed: those with a hit (about 3.5% of all), similar ones and a draw of the others.

SMILES	HIV Env fusion	Cneo AK release	MITF TRPM1 HTS	Wnt bcat act	esBAF inh	ERAP1 HTS inh
O=C(/C=C/Nc1ccccc1C(F)(F)F)c1ccco1	-139.9	4.6	12.1	16.2	92.9*	-1.4
S=c1[nH]nc(NCCCN2CCOCC2)s1	-1.9	.	-4.5	1.9	.	86.5*
O=C(CSc1n[nH]c(-c2cccs2)n1)NC1CCS(=O)(=O)C1 (centres undefined)	20.4	6.0	-27.3	3.0	-1.3	34.7*
Fc1ccc(CSc2nnc(-c3cccs3)o2)cc1	.	.	69.9	21.3	.	3.4
CC(=O)Nc1ccc(S(=O)(=O)Nc2cccc(-c3nc4ccccc4o3)c2)cc1	22.1	1.5	.	.	-3.3	.
CCOC(=O)c1sc2nc3c(SCCC#N)cc(C(=O)c4cc(F)ccc4O)cn3c(=O)c2c1C	35.2	1.1	-4.9	-2.6	0.8	.
COCCNC(=O)C[C@H]1C[C@H]2c3cc(NC(=O)Nc4ccc(F)cc4)ccc3O[C@H]2[C@H](CO)O1	2.1[16.7 µM]	-4.0	.	.	2.2	.
COc1ccc(CCN2C(=O)c3[nH]nc(-c4ccccc4O)c3C2c2cccc(Cl)c2)cc1 (centres undefined)	.	.	-30.5	.	16.6	.
CC(C)(C)C(=O)OCc1nc(-c2ccc(Cl)cc2)cs1	-18.7	-6.5	76.5	-4.6	64.6*	.
COc1cc(/C=C2\CCC(C3CCCC3)C2=O)ccc1OC(C)C (centres undefined)	17.3	-4.1	0.4	10.1	4.2	2.4
COCC(=O)N(C)C[C@H]1Oc2cc(C3=CCCC3)ccc2S(=O)(=O)N([C@@H](C)CO)C[C@@H]1C	-2.4[16.7 µM]	-2.6	.	.	3.4	2.6
COc1ccc(C#Cc2ccc3c(c2)O[C@H](CN(C)C(=O)Nc2cccc(OC)c2)[C@H](C)CN([C@@H](C)CO)S3(=O)=O)cc1	-23.5[16.7 µM]	86.0*	.	.	13.5	-0.9
C#CCOc1nc(C)cc(C)c1S(=O)(=O)c1ccccc1C	3.9	.	-4.6	-1.2	.	-5.6
Cc1ccc(OCC(=O)Nc2ccccc2F)cc1	-77.1	-0.6	.	41.3*	.	2.2
O=c1cc(O)c2sc(Nc3ccc(F)c(Cl)c3)nc2[nH]1	68.1*	.	-30.0	-2.4	.	3.0
O=C(Nc1ccc(F)cc1)N1[C@@H]2CNc3ccccc3[C@@H]2[C@@H]1CO	.	-3.8	.	.	7.9	-1.0
O=S(=O)(c1ccc(F)cc1)N1CCCCN2[C@H](CO)[C@@H](c3ccc(-c4ccccc4)cc3)[C@H]2C1	.	3.6	.	.	.	0.1
CC(=O)N1CCN(C(=O)c2ccc3oc(CCCc4ccccc4)nc3c2)CC1	9.6	-1.9	9.4	4.3	10.9	-1.3
COc1cccc(NC(=O)CSc2nnc(-c3ccc(C)cc3)o2)c1	-99.4	-0.4	45.1	20.0	59.7*	.
CCCCCCCCCCn1ccc(=N)cc1	77.5*	10.4	.	-16.1	.	8.6
CN(CC(=O)Nc1cccc(F)c1)C(=O)CCNC(=O)c1ccc(Br)cc1	9.8	-9.7	12.6	5.4	23.4	5.7
Fc1ccccc1-c1cc2ccccc2cn1	.	5.4	54.6	35.6*	60.6*	2.4
COc1ccc(NC(=S)Nc2ccc3snnc3c2)cc1	-14.8	1.6	51.3	3.7	29.8	1.7
COc1cccc(OCc2cc(C(=O)N3CCN(C4CCCC4)CC3)no2)c1	-5.3	0.2	18.0	4.6	3.5	0.4
Cn1cnnc1Sc1nc([N+](=O)[O-])nn1C	12.6	.	-10.9	3.1	-6.9	-0.3
SMILES	HIV Env fusion	Cneo AK release	MITF TRPM1 HTS	Wnt bcat act	esBAF inh	ERAP1 HTS inh
O=C1c2cccnc2C(Nc2ccc(S(=O)(=O)N3CCCCC3)cc2)N1Cc1ccccc1 (centres undefined)	83.7*	.	4.1	.	.	.
CO[C@@H]1CN(C)C(=O)c2cc(NC(=O)C3CCC3)ccc2OC[C@H](C)N(C(=O)NC(C)C)C[C@@H]1C	.	-1.9	.	.	-0.8	1.7
COc1cccc(N(C(=O)CCl)C(C(=O)NCCc2ccccc2)c2cccs2)c1 (centres undefined)	65.2*	-0.3	-88.8	-2.9	14.9	.
Cc1noc(C)c1NC(=O)Nc1ccc2c(c1)C(=O)N([C@@H](C)CO)C[C@H](C)[C@H](CN(C)S(=O)(=O)c1ccc(F)cc1)OCCCC[C@H](C)O2	55.2*[16.7 µM]	-1.9	.	.	2.4	1.5
COc1ccc(O)c(C(=O)CC(=O)c2cccnc2)c1	-70.5	-0.4	62.3	34.1*	19.6	-4.0
CCCCNC(=S)N/N=C/C1=CCC2CC1C2(C)C (centres undefined)	84.4*	4.2	7.4	-4.9	.	.
COc1cccc(-c2cc(C(=O)NCC3CCCO3)on2)c1 (centres undefined)	-28.9	-1.8	41.3	10.6	55.6*	-0.4
O=C(CCC(=O)N1CCN(c2ccc(F)cc2)CC1)N1CCN(c2ccc(F)cc2)CC1	28.4	0.6	-25.4	-1.7	0.0	0.4
O=C(COC(=O)c1ccc(Br)cc1)NC1CCCC1	-3.4	-0.6	-0.9	0.9	-5.0	-0.1
COC(=O)c1c(-c2ccc(OC)cc2)sc2ccc(OC)cc12	-96.5	-2.2	66.5	41.8*	45.9*	.
CCC(=O)N1CCCCN2[C@H](C1)[C@H](c1ccc(C#Cc3ccccc3)cc1)[C@@H]2CO	.	1.7	.	.	.	-1.4
Cc1ccsc1/C=C1\CCC(C2CCCC2)C1=O (centres undefined)	-124.4	.	75.5	46.6*	33.7	1.9
COc1ccc(/C(C#N)=C/c2cccnc2)cc1	-25.6	-12.3	58.9	7.0	41.9*	0.4
CCCC#Cc1cnc2c(c1)C(=O)N([C@@H](C)CO)C[C@H](C)[C@@H](CN(C)S(=O)(=O)c1cccc(OC)c1)O2	.	-4.1	.	.	0.7	1.2
CC(C)c1ccc(OCc2ccc(C(=O)O)o2)cc1	-27.3	-3.1	-18.3	12.3	?	0.1
COc1cc(-c2nnc(COC(=O)c3cccn3C)o2)cc(OC)c1OC	-4.5	0.0	15.9	-1.5	.	1.8
O=C(CCCn1c(=O)oc2ccccc21)Nc1ccccc1	-7.0	-1.3	50.1	4.7	50.9*	-3.6
O=C(Nc1ccc(NC(=O)C23CC4CC(CC(C4)C2)C3)cn1)c1ccco1	-142.3	0.8	96.2*	.	48.9*	.
O=C(C[C@@H]1CC[C@@H]2[C@H](COC[C@@H](O)CN2C(=O)Nc2ccc(F)cc2)O1)NCCc1ccccc1	8.6[16.7 µM]	2.7	.	.	4.5	-1.7
CN(CC(=O)Nc1cccc(F)c1)C(=O)CCCNC(=O)c1ccc(Cl)cc1	-12.1	-3.0	56.9	19.8	53.8*	-0.3
COc1ccc(-c2nnc(SCc3nnc(-c4ccc(Cl)cc4)o3)n2-c2ccccc2)cc1	65.1*	-1.7	.	.	14.4	.
CC=Cc1ccc2n(c1=O)C[C@@H]1[C@@H](CO)[C@H](C(=O)NCc3cccc(F)c3)[C@H]2N1S(C)(=O)=O (mixture of isomers)	.	-3.3	.	.	0.7	-2.0
CCS(=O)(=O)Nc1ccc2c(c1)C(=O)N(C)C[C@H](OC)[C@H](C)CN(CC1CCCC1)[C@H](C)CO2	7.1[16.7 µM]	-5.3	.	.	-7.8	.
N#Cc1ncccc1CCc1cccc(Cl)c1	4.2	-2.0	43.9	-0.1	42.6*	-1.5
